By IC50 is commonly meant the concentration that gives 50% inhibition. A higher IC50 goes with weaker potency in that assay. As a reminder, the CC50 is the concentration at which the toxic effect on the cells reaches its halfway point. One may read the IC90 as the point of the concentration-response curve where the effect stands at 90%.

From ChEMBL document CHEMBL1147747, “HIV integrase inhibitors with nucleobase scaffolds: discovery of a highly potent anti-HIV agent” (J Med Chem, 2006) come the findings set out here.

Data set [1] deals with T1, Human immunodeficiency virus type 1 integrase (Human immunodeficiency virus 1, UniProt Q7ZJM1). The data set can be described thus: Inhibition of 3' processing step of wt HIV1 integrase.
Data set [2] has as its target T1, Human immunodeficiency virus type 1 integrase. The experiment in a line: Inhibition of strand transfer step of wt HIV1 integrase.
Data set [3] in a line: Therapeutic index (TI=CC50/IC50) in HIV1 NL4-3 at uM. It is filed as cell-based. The following applies: PBMC infected with HIV-1 NL4-3; read-out: Ratio CC50/IC50. An outline of the steps:
(§1)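 Therapeutic index was calculated as CC50/IC50 from the PBMC assay, using HIV-1 NL4-3 or HIV-1 TEKI. Cell viability gave CC50, and antiviral readout gave IC50. Triplicate serial ½log10 dilutions were used, with a high test concentration of 200 μM or 1 μM.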

Data set [4] in a line: Therapeutic index (TI=CC50/IC50) in HIV1 TEKI at 1 uM. The format is cell-based. The following applies: PBMC infected with HIV-1 TEKI; read-out: Ratio CC50/IC50. An outline of the steps: as §1
Data set [5] concerns PBMC. The data set can be described thus: Antiviral activity against HIV1 NL4-3 replication in PBMC at 1 uM. The format is functional, cell-based. The following applies: Homo sapiens, NL4-3, PBMC. An outline of the steps:
(§2)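 PBMC cell-based microtiter anti-HIV assay against clinical isolate HIV-1 TEKI (NSI phenotype) or HIV-1 NL4-3 (SI phenotype). Test materials were run in triplicate as serial ½log10 dilutions, six to nine concentrations, from a stated high concentration (200 μM or 1 μM). IC50 and IC90 were determined, with cell viability measured in parallel. AZT was the MOI-sensitive positive control.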

Data set [6] has as its system HeLa. The experiment in a line: Anti HIV activity against HIV1 NL4-3 in HeLa-CD4-LTR-beta-gal cells in MAGI-X4 assay. The format is functional, cell-based. An outline of the steps: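 MAGI-X4 assay in HeLa-CD4-LTR-β-gal cells infected with HIV-1 NL4-3. Detects blocks in replication up to and including Tat transactivation of the LTR. Triplicate determinations over serial ½log10 dilutions (six to nine concentrations). AZT served as positive control.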

For data set [7], the system named is PBMC. The experiment in a line: Antiviral activity against HIV1 TEKI replication in PBMC at 1 uM. The format is functional, cell-based. The following applies: Homo sapiens. An outline of the steps:
as §2

A short description of data set [8]: in vitro. The following applies: PBMC infected with HIV-1 TEKI.
Data set [9] can be described thus: in vitro. The following applies: PBMC infected with HIV-1 NL4-3.
Data set [10] deals with PBMC. The data set can be described thus: Antiviral activity against HIV1 NL4-3 replication in PBMC at 200 uM. The format is functional, cell-based. The following applies: Homo sapiens, NL4-3, PBMC. An outline of the steps: as §2
For data set [11], the system named is HeLa. The data set can be described thus: Cytotoxicity against HeLa-CD4-LTR-beta-gal cells at 200 uM. It is filed as functional, cell-based. The following applies: Homo sapiens. An outline of the steps: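 Cytotoxicity was measured in HeLa-CD4-LTR-β-gal cells within the MAGI-X4 assay. Up to 200 μM was tested, in triplicate, as serial ½log10 dilutions.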

Data set [12] deals with PBMC. The data set can be described thus: Antiviral activity against HIV1 TEKI replication in PBMC at 200 uM. It is filed as functional, cell-based. The following applies: Homo sapiens. The procedure, abridged: as §2

Activity calls are given as the source filed them. The rule behind the calls is not given here.

T1 sequence (Q7ZJM1 whole entry): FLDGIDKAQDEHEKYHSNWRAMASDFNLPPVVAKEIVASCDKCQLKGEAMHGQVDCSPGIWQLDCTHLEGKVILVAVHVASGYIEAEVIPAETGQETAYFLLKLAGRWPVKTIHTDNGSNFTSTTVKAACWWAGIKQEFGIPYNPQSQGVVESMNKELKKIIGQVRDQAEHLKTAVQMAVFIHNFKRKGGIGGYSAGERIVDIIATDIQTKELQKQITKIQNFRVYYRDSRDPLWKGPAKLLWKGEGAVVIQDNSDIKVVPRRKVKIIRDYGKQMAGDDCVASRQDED

`O=C(O)C(=O)/C=C(\O)c1cn(Cc2ccc(F)cc2)c(=O)n(Cc2ccc(F)cc2)c1=O`: the IC50 in data set [1] was 3900 nM; in data set [2] it was under 700 nM.

For the compound `Cc1cn([C@H]2C[C@H](N=[N+]=[N-])[C@@H](CO)O2)c(=O)[nH]c1=O` [ZIDOVUDINE], the selectivity ratio in data set [3] is over 5560; in data set [4] it was over 7140. For the same compound, the CC50 in data set [5] and in data set [7] was over 1000 nM each time. Also, the half-inhibitory concentration (IC50) in data set [5] was determined as 0.18 nM; in data set [7], 0.14 nM. In addition, in [6], the result was Active.

With `O=C(O)C(=O)/C=C(\O)c1cn(Cc2ccccc2)c(=O)[nH]c1=O`, the values for the IC50 in [1] and in data set [2] were 10000 nM and 500 nM, respectively.

With `O=C(O)C(=O)/C=C(\O)c1cn(Cc2ccccc2F)c(=O)n(Cc2ccccc2F)c1=O`, the IC50 was 4100 nM in [1] and under 600 nM in data set [2].

On to `O=C(O)C(=O)/C=C(\O)c1cn(Cc2ccccc2)c(=O)n(Cc2ccccc2)c1=O`, for which the selectivity ratio at 200 µM was over 4000 in data set [8] and over 10000 in [9]. Moreover, in data set [6], the outcome was Active. The CC50 in data set [10] and in data set [12] was over 200000 nM each time. The CC90 in data set [10] and in data set [12] was over 200000 nM throughout. The IC50 was under 20 nM in [10], 3700 nM in data set [1], 200 nM in [2] and 50 nM in data set [12]. In addition, the IC90 in data set [10] amounted to 1540 nM; in [12], 3910 nM. Moreover, the outcome in [11] was inactive.

As to `CC(C)(C)NC(=O)[C@@H]1C[C@@H]2CCCC[C@@H]2CN1C[C@@H](O)[C@H](Cc1ccccc1)NC(=O)[C@H](CC(N)=O)NC(=O)c1ccc2ccccc2n1`, in data set [6], the result was inactive.
